2 molecules from ChEMBL document CHEMBL4229446, “Development of Novel Monoamine Oxidase-B (MAO-B) Inhibitors with Reduced Blood-Brain Barrier Permeability for the Potential Management of Noncentral Nervous System (CNS) Diseases” (J Med Chem, 2018) can be followed below.

Data set [1] is described as follows: Tmax in C57BL/6 mouse brain at 24.5 mg/kg, iv administered as single dose measured 24 hrs by UPLC-MS/MS analysis. The data set is classed as ADME, organism-based. The gist of the method:
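Brains weighed, portion bead-homogenised in 50 mM ammonium formate, extracted in acidified organic solvent, quantified by UPLC-MS/MS. ng/g taken as ng/mL. Tmax from noncompartmental analysis.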

Data set [2] in a line: Cmax in C57BL/6 mouse brain at 24.5 mg/kg, po administered as single dose measured 24 hrs by UPLC-MS/MS analysis. The data set is classed as ADME, organism-based. Further details: dose 24.5 mg/kg, route oral. Summed up:
(§1)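 15 animals dosed, 3 sacrificed at each of 1, 2, 4, 6 and 24 h. Plasma and brain homogenate were extracted and quantified by UPLC-MS/MS. Parameters came from noncompartmental analysis. Values above or below the limit of quantification, or undetected, were omitted. Kp = AUClast brain/plasma.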

A short description of data set [3]: Cmax in C57BL/6 mouse plasma at 24.5 mg/kg, po administered as single dose measured 24 hrs by UPLC-MS/MS analysis. The data set is classed as ADME, organism-based. Further details: dose 24.5 mg/kg, route oral. The gist of the method:
as §1

Data set [4] can be described thus: AUClast in C57BL/6 mouse brain at 24.5 mg/kg, po administered as single dose measured 24 hrs by UPLC-MS/MS analysis. In kind it is ADME, organism-based. Further details: dose 24.5 mg/kg, route oral, time 0 - last. Summed up:
as §1

A short description of data set [5]: Ratio of AUClast in brain to plasma in C57BL/6 mouse at 24.5 mg/kg, po administered as single dose measured 24 hrs by UPLC-MS/MS analysis. In kind it is ADME, organism-based. The gist of the method:
as §1

A short description of data set [6]: Cmax in C57BL/6 mouse brain at 24.5 mg/kg, sc administered as single dose measured 24 hrs by UPLC-MS/MS analysis. In kind it is ADME, organism-based. Also noted: dose 24.5 mg/kg, route subcutaneous. The gist of the method:
as §1

Data set [7] is described as follows: AUClast in C57BL/6 mouse plasma at 24.5 mg/kg, sc administered as single dose measured 24 hrs by UPLC-MS/MS analysis. In kind it is ADME, organism-based. Further details: dose 24.5 mg/kg, time 0 - last, route subcutaneous. The gist of the method:
as §1

Data set [8] can be described thus: AUClast in C57BL/6 mouse brain at 24.5 mg/kg, iv administered as single dose measured 24 hrs by UPLC-MS/MS analysis. In kind it is ADME, organism-based. Further details: dose 24.5 mg/kg, route intravenous, time 0 - last. Summed up: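 21 animals dosed at 0 min, 3 sacrificed at each of 0, 5, 15, 30 min, 1, 4 and 24 h. Plasma was extracted by protein precipitation with phospholipid removal. Brain was weighed, bead-homogenised in 50 mM ammonium formate and extracted in acidified organic solvent. Quantified by UPLC-MS/MS (MRM). Brain ng/g taken as ng/mL. Parameters came from noncompartmental analysis. Kp = AUClast brain/plasma.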

A short description of data set [9]: AUClast in C57BL/6 mouse plasma at 24.5 mg/kg, po administered as single dose measured 24 hrs by UPLC-MS/MS analysis. In kind it is ADME, organism-based. Also noted: dose 24.5 mg/kg, route oral, time 0 - last. The gist of the method: as §1
Data set [10] can be described thus: Cmax in C57BL/6 mouse plasma at 24.5 mg/kg, sc administered as single dose measured 24 hrs by UPLC-MS/MS analysis. Also noted: dose 24.5 mg/kg, route subcutaneous. In kind it is ADME, organism-based. Summed up: as §1
A short description of data set [11]: Cmax in C57BL/6 mouse brain at 23.4 mg/kg, iv administered as single dose measured 24 hrs by UPLC-MS/MS analysis. The data set is classed as ADME, organism-based. Further details: dose 23.4 mg/kg, route intravenous. Summed up:
(§2)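 21 animals dosed at 0 min, 3 killed per time point (0, 5, 15, 30 min, 1, 4, 24 h). Plasma extracted by protein precipitation/phospholipid removal. Brain homogenized in 50 mM ammonium formate, then extracted in acidified organic solvent. Both quantified by UPLC-MS/MS (MRM), brain ng/g taken as ng/mL. Noncompartmental analysis. Kp = AUClast brain/plasma.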

A short description of data set [12]: Cmax in C57BL/6 mouse plasma at 23.4 mg/kg, po administered as single dose measured 24 hrs by UPLC-MS/MS analysis. In kind it is ADME, organism-based. Further details: dose 23.4 mg/kg, route oral. The gist of the method:
(§3)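 15 animals dosed, 3 killed at each of 1, 2, 4, 6 and 24 h. Plasma and brain homogenate (ammonium formate, acidified organic extraction) assayed by UPLC-MS/MS, brain ng/g taken as ng/mL. Noncompartmental parameters exclude values above/below quantification limit or undetected. Kp = AUClast brain/plasma.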

Data set [13] in a line: Tmax in C57BL/6 mouse plasma at 23.4 mg/kg, iv administered as single dose measured 24 hrs by UPLC-MS/MS analysis. In kind it is ADME, organism-based. The gist of the method: as §2
The nature of data set [14]: Apparent half-life of the terminal disposition phase in C57BL/6 mouse plasma at 23.4 mg/kg, sc administered as single dose measured 24 hrs by UPLC-MS/MS analysis. In kind it is ADME, organism-based. Conditions: read-out: t1/2 lambda z (converted). The gist of the method: as §3
The nature of data set [15]: AUClast in C57BL/6 mouse brain at 23.4 mg/kg, sc administered as single dose measured 24 hrs by UPLC-MS/MS analysis. Also noted: dose 23.4 mg/kg, time 0 - last, route subcutaneous. In kind it is ADME, organism-based. Summed up:
as §3

Data set [16] is described as follows: AUClast in C57BL/6 mouse brain at 23.4 mg/kg, iv administered as single dose measured 24 hrs by UPLC-MS/MS analysis. The data set is classed as ADME, organism-based. Further details: dose 23.4 mg/kg, route intravenous, time 0 - last. The gist of the method: as §2
A short description of data set [17]: Cmax in C57BL/6 mouse brain at 23.4 mg/kg, po administered as single dose measured 24 hrs by UPLC-MS/MS analysis. In kind it is ADME, organism-based. Further details: dose 23.4 mg/kg, route oral. Summed up:
as §3

A short description of data set [18]: Cmax in C57BL/6 mouse plasma at 23.4 mg/kg, iv administered as single dose measured 24 hrs by UPLC-MS/MS analysis. In kind it is ADME, organism-based. Further details: dose 23.4 mg/kg, route intravenous. The gist of the method:
as §2

A short description of data set [19]: Metabolic stability in mouse liver microsomes assessed as parent compound remaining at 1 uM after 60 mins by UPLC-MS/MS analysis. The data set is classed as ADME, microsome. The settings on record: liver microsomes, read-out: Stability. The gist of the method:
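Compound at 1 μM with 0.5 mg/mL mouse or human liver microsomes in 100 mM potassium phosphate pH 7.4, 3.3 mM MgCl2, 1 mM NADPH, at 37 °C. Started with NADPH; minus-NADPH control run. Stopped at 0, 5, 15, 30, 45 and 60 min with acetonitrile/formic acid plus internal standard. Parent remaining by UPLC-MS/MS, in triplicate.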
For orientation: Liver microsomes are vesicles of endoplasmic reticulum, rich in cytochrome P450 enzymes.

The nature of data set [20]: Tmax in C57BL/6 mouse brain at 23.4 mg/kg, po administered as single dose measured 24 hrs by UPLC-MS/MS analysis. In kind it is ADME, organism-based. The gist of the method: as §3

As for `C[C@H](Cc1ccc(OCc2ccc(Br)c(Cl)c2)cc1)N(C)CC(=O)O`, the Tmax (in general, the time from dosing to the highest level) in data set [1] came to 4 h. Further, the Cmax (commonly the peak of the concentration-time curve) came out at 812 ng/mL in data set [2], 8530 ng/mL in data set [3], 806 ng/mL in [6] and 7110 ng/mL in data set [10]. The AUC(0-t) (in general, the area under the concentration-time curve up to a stated or last time point) at 24 h in [4] worked out at 12600 ng·h/mL; in [7] it was 66900 ng·h/mL; in data set [8] it was 10700 ng·h/mL; in data set [9], 104000 ng·h/mL. For the same molecule, in data set [5], the Kp (commonly tissue or fluid exposure divided by exposure in the circulation) at 24 h came out at 0.12.
`CN(CC(=O)O)[C@H](CC#N)Cc1ccc(OCc2ccc(Cl)c(Cl)c2)cc1`: the Cmax turned out to be 305 ng/mL in data set [11], 16800 ng/mL in data set [12], 91.9 ng/mL in data set [17] and 52100 ng/mL in data set [18]. The Tmax in data set [13] is 5 min; in [20], 1 h. Moreover, the half-life in [14] is 3.62 h. The results for the AUC(0-t) at 24 h in data set [15] and in data set [16] were 176 ng·h/mL and 183 ng·h/mL, respectively. The remaining at 1 h, 1 µM in [19] stood at 39%.
